Measured values collected from several papers.
Compare with care: the assays were run in different laboratories.
KDM1A: Lysine-specific histone demethylase 1A (KDM1A, Homo sapiens, UniProt O60341)
PFF0160c: Dihydroorotate dehydrogenase (quinone), mitochondrial (PFF0160c, Plasmodium falciparum, UniProt Q08210)
BMX: Cytoplasmic tyrosine-protein kinase BMX (BMX, Homo sapiens, UniProt P51813)
PDE5A: cGMP-specific 3',5'-cyclic phosphodiesterase (PDE5A, Homo sapiens, UniProt O76074)
MEP1A: Meprin A subunit alpha (MEP1A, Homo sapiens, UniProt Q16819)
PPO3: PPO3 (Agaricus bisporus, UniProt C7FF04)
HDAC2: Histone deacetylase 2 (HDAC2, Homo sapiens, UniProt Q92769)

| SMILES | target | read-out | action | method | notes | IC50 [µM] |
| --- | --- | --- | --- | --- | --- | --- |
| CCCSc1nc(Sc2nnnn2C)c2nnn(CCc3c[nH]c4ccccc34)c2n1 | KDM1A | enzyme activity | inhibitor | fluorescence |  | 0.253 |
| Cc1cc(Nc2cccc(Cl)c2)n2nc(OCCN(C)C)nc2n1 | PFF0160c | enzyme activity | inhibitor |  |  | > 10 |
| COc1ccc(Nc2nc(N)c(C(=O)c3ccc(OC)c(OC)c3)s2)cc1 | Sphingosine kinase 1 (SPHK1, Homo sapiens, UniProt Q9NYA1) | enzyme activity | inhibitor |  |  | ~3 |
| C=CC(=O)Nc1cc(Nc2nccc(Nc3cc(Cl)c(F)cc3C(C)(C)O)n2)c(OC)cc1N1CC[C@@H](N(C)C)C1 | BMX | enzyme activity | inhibitor |  | with preincubation | 2.29 |
| Cc1cc(Nc2cccc(Cl)c2)n2nc(CC3CC3)nc2n1 | PFF0160c | enzyme activity | inhibitor |  |  | > 10 |
| COc1ccc(C2=NN(C3CCCCCC3)C(=O)[C@@H]3CC=CC[C@H]23)cc1-c1ccc(C(N)=O)cc1 (relative stereo) | PDE5A | enzyme activity | inhibitor |  |  | > 10 |
| CC/C=C\C/C=C\C/C=C\C/C=C\C/C=C\CCCC(=O)O | Deoxyribonuclease-1 (DNASE1, Bos taurus, UniProt P00639) | enzyme activity | inhibitor |  |  | > 100 |
| O=C(CCN(Cc1ccncc1)Cc1ccc2c(c1)OCO2)NO | MEP1A | enzyme activity | inhibitor |  |  | 0.474 |
| CCCSc1nc(Sc2nncs2)c2nnn(CCO)c2n1 | KDM1A | enzyme activity | inhibitor | fluorescence |  | 1.05 |
| CCCCC[C@H](O)/C=C/[C@H]1[C@@H]2CO[C@@H](C2)[C@@H]1C/C=C\CCCC(=O)O | Thromboxane A2 receptor (TBXA2R, Homo sapiens, UniProt P21731) | ligand displacement |  | radioligand |  | 0.013 |
| Cc1cnc(-c2ccc(-c3ccc(NC(=O)Nc4c(F)cc(F)cc4F)cc3F)c3c2C(=O)NC3)[nH]1 | BMX | enzyme activity | inhibitor |  |  | 0.0144 |
| O=C(c1ccc2ccncc2c1)N1CCC2CC1CN2C(=O)c1n[nH]c(=O)c2ccccc12 (stereo not shown) | Poly [ADP-ribose] polymerase 1 (PARP1, Homo sapiens, UniProt P09874) | enzyme activity | inhibitor |  |  | 1.42 |
| O=C(CCN(Cc1ccncc1)Cc1ccc(Cl)c(O)c1F)NO | MEP1A | enzyme activity | inhibitor |  |  | 0.646 |
| Nc1nc(N)c(N=Nc2ccc([N+](=O)[O-])cc2)c(N)n1 | PPO3 | enzyme activity | inhibitor | absorbance |  | 40.6 |
| Cc1cc(Nc2ccc(S(F)(F)(F)(F)F)cc2)n2nc(CC(C)C)nc2n1 | PFF0160c | enzyme activity | inhibitor |  |  | > 10 |
| COc1cc(C[C@H]2C(=O)OC[C@@H]2Cc2ccc(OC)c(OC)c2)ccc1O | PDE5A | enzyme activity | inhibitor |  |  | > 20 |
| O=C(Nc1c[nH]nc1-c1nc2cc(CN3CCOCC3)ccc2[nH]1)NC1CC1 | Aurora kinase B (AURKB, Homo sapiens, UniProt Q96GD4) | enzyme activity | inhibitor | mobility shift |  | 0.0023 |
| CCOCc1nc(O)c(-c2nnc(Cc3ccc(Cl)cn3)o2)c(O)c1-c1c(OC)cccc1OC | Adenosine receptor A2a (ADORA2A, Homo sapiens, UniProt P29274) | ligand displacement |  | radioligand |  | > 30 |
| CCCON(Cc1ccc(C(=O)NO)cc1)C(=O)Nc1ccc(N(C)C)cc1 | HDAC2 | enzyme activity | inhibitor | fluorescence |  | 1.14 |
| Cc1cc(Nc2cccc(Cl)c2)n2[nH]c(=O)nc2n1 | PFF0160c | enzyme activity | inhibitor |  |  | > 10 |
| CCN1C(=O)[C@@H]2Cc3c([nH]c4ccccc34)[C@@H](c3cccnc3)N2C1=O | PDE5A | enzyme activity | inhibitor | FP |  | 0.15 |
| Cc1cc(Nc2cccc(Cl)c2)n2nc(OCCN)nc2n1 | PFF0160c | enzyme activity | inhibitor |  |  | > 10 |

| SMILES | target | read-out | action | method | notes | IC50 [µM] |
| --- | --- | --- | --- | --- | --- | --- |
| COc1cc2c(cc1OC)-c1c/c(=N\c3c(C)cc(C)cc3C)n(C)c(=O)n1CC2 | PDE5A | enzyme activity | inhibitor | FP |  | 3.4 |
| CC(C)(C)N1C(=O)[C@H]2Cc3c([nH]c4ccccc34)[C@H](c3cccnc3)N2C1=O | PDE5A | enzyme activity | inhibitor | FP |  | 4.75 |
| Cc1ccc(C(C)C)cc1NC(=O)COC(=O)/C=C/c1ccccc1O | PPO3 | enzyme activity | inhibitor |  |  | 1.81 |
| CNc1cc(Nc2ccc(C(F)(F)F)cc2)n2ncnc2n1 | PFF0160c | enzyme activity | inhibitor |  |  | 7.4 |
| CCN1C(=O)[C@@H]2Cc3c([nH]c4ccccc34)[C@@H](c3ccc(OC)c(OC)c3)N2C1=O | PDE5A | enzyme activity | inhibitor | FP |  | 13.7 |
| O=C(Nc1ccn(Cc2ccc(O)cc2C(F)(F)F)n1)c1c(F)cccc1F | Transient receptor potential cation channel subfamily A member 1 (TRPA1, Homo sapiens, UniProt O75762) | ion current | inhibitor |  |  | > 10 |
| COc1ccc([C@@H]2c3[nH]c4ccccc4c3C[C@H]3C(=O)N(c4ccc(Cl)cc4)C(=O)N23)cc1OC | PDE5A | enzyme activity | inhibitor | FP |  | 5.36 |
| CC[C@@H](C(=O)Nc1ccc(C(N)=O)c(F)c1)n1cc(OC)c(-c2cc(Cl)ccc2-n2cc(C(F)(F)F)nn2)cc1=O | Vitamin K-dependent protein C (PROC, Homo sapiens, UniProt P04070) | enzyme activity | inhibitor |  |  | > 10 |
| CNCCOc1nc2nc(C)cc(Nc3ccc(Cl)cc3)n2n1 | PFF0160c | enzyme activity | inhibitor |  |  | > 10 |
| CCC(=O)CCCCC[C@@H]1NC(=O)[C@H](C)N(C)C(=O)C[C@H](CC(C)C)NC(=O)[C@H](Cc2c[nH]c3ccccc23)NC1=O | HDAC2 | enzyme activity | inhibitor |  |  | 0.04 |
| CNCCOc1nc2nc(C)cc(Nc3cccc(Cl)c3)n2n1 | PFF0160c | enzyme activity | inhibitor |  |  | > 10 |
| C[S+]([O-])c1ccc(-c2nc(-c3ccncc3)c(-c3ccc(F)cc3)[nH]2)cc1 (stereo not shown) | Serine/threonine-protein kinase A-Raf (ARAF, Homo sapiens, UniProt P10398) | enzyme activity | inhibitor |  | lysate | > 10 |
| CCN1CC(=O)N2[C@H](c3ccc(OC)c(OC)c3)c3[nH]c4ccccc4c3C[C@@H]2C1=O | PDE5A | enzyme activity | inhibitor | FP |  | 4.35 |
| CCCCc1ccc(-c2ccc(-c3cc(C(=O)O)c4cc(Cl)cc(Cl)c4n3)o2)cc1 | Eukaryotic initiation factor 4A-I (EIF4A1, Homo sapiens, UniProt P60842) | ATPase activity | inhibitor | absorbance |  | 52.1 |
| Nc1nc(N)c(N=Nc2ccccc2[N+](=O)[O-])c(Cl)n1 | PPO3 | enzyme activity | inhibitor | absorbance |  | 24.7 |
| Cc1ccc(C(C)C)cc1NC(=O)COC(=O)c1cccc(O)c1 | PPO3 | enzyme activity | inhibitor |  |  | 11 |
| Cc1cc(Nc2ccc(C(F)(F)F)cc2)n2nc(OCCN)nc2n1 | PFF0160c | enzyme activity | inhibitor |  |  | > 10 |
| Cc1ccc(C(C)C)cc1NC(=O)COC(=O)c1cc(O)cc(O)c1 | PPO3 | enzyme activity | inhibitor |  |  | 20.2 |
| C[C@@H]1Cc2ccccc2N1C(=O)NCCCCN(C)[C@@H]1Cc2cccc3[nH]c(=O)n(c23)C1 | 5-hydroxytryptamine receptor 2A (HTR2A, Homo sapiens, UniProt P28223) | ligand displacement |  | radioligand |  | 3.7 |
| C#CCSc1nc(Sc2nnnn2-c2ccccc2)c2nnn(Cc3cccc(Cl)c3)c2n1 | KDM1A | enzyme activity | inhibitor | fluorescence |  | 0.074 |
| CCC[C@H](NC(=O)C1CN(C)C1)c1ncc(-c2cc3ccccc3nc2OC)[nH]1 | HDAC2 | enzyme activity | inhibitor | fluorescence |  | 0.75 |
